From ChEMBL document CHEMBL4251587, “Synthesis and antimicrobial activity of amino acid and peptide derivatives of mycophenolic acid” (2018)
Converted amounts (≈) assume the structure as drawn. The source made the active and inactive calls. The rule behind the calls is not given here. Non-standard residues stand in square brackets, D forms with d. Residues, ends and D or L forms follow the SMILES beside them. *: point of attachment. Mycophenolyl = COc1c(C)c2c(c(O)c1C/C=C(\C)CCC(=O)*)C(=O)OC2; Arg(NO2) = N=C(NCCC[CH](N)C(=O)O)N[N+](=O)[O-]; βAla = NCCC(=O)O

Experiments:
Type in all cases: functional
Staphylococcus aureus [1] = test: Antibacterial activity against methicillin-resistant Staphylococcus aureus ATCC 43300 after 18 to 20 hrs by spectrophotometry based microdilution method
Summary of the method: (§1)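 Broth microdilution in MHB II following EUCAST. Log-phase cultures diluted 1:1000, then 50-fold in saline to McFarland 0.5, giving 10^4 cells/ml per well. Compounds (stock in 6% DMSO) twofold serially diluted. Incubation 35 ± 1 °C, 18–20 h. OD600 plus visual read; MIC50/MIC90 = 50%/90% growth arrest. Resazurin (0.015%, 37 °C, 2 h, dark) confirmation. 3 replicates, 3 independent experiments.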

Staphylococcus aureus [2] = test: Antibacterial activity against methicillin-sensitive Staphylococcus aureus ATCC 25923 after 18 to 20 hrs by spectrophotometry based microdilution method; summary of the method: as §1
Klebsiella pneumoniae [3] = test: Antibacterial activity against ESBL positive Klebsiella pneumoniae ATCC 700603 after 18 to 20 hrs by spectrophotometry based microdilution method
Summary of the method: (§2)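 Broth microdilution in Mueller Hinton Broth II following EUCAST. Log-phase cultures were diluted to McFarland 0.5, and 104 cells/ml went into 2-fold serial dilutions of compound (stock in 6% DMSO). Incubation was 35 ± 1 °C for 18–20 h, read at OD600 and visually. MIC50 and MIC90 were taken as the concentrations giving 50% and 90% growth arrest. Resazurin (0.015%, 2 h, 37 °C, dark) confirmed the result. 3 replicates in 3 independent experiments.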

Pseudomonas aeruginosa [4] = test: Antibacterial activity against Pseudomonas aeruginosa ATCC 27853 assessed as inhibition of bacterial growth at 1500 uM after 18 to 20 hrs by spectrophotometry based microdilution method relative to untreated control; conditions: read-out: GI
Summary of the method: (§3)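 Growth inhibition at a single compound concentration in the EUCAST broth microdilution setup: Mueller Hinton Broth II, 104 cells/ml from log-phase culture, compound stock in 6% DMSO. After 35 ± 1 °C for 18–20 h, OD600 was compared with the untreated growth control. ">" marks 10–50% inhibition and ">>" marks under 10% inhibition. 3 replicates, 3 independent experiments.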

Escherichia coli [5] = test: Antibacterial activity against Escherichia coli ATCC 8739 at 750 uM after 18 to 20 hrs by spectrophotometry based microdilution method relative to untreated control; conditions: ATCC 8739, ATCC 8739, read-out: GI; summary of the method: as §3
Acinetobacter baumannii = test: Antibacterial activity against Acinetobacter baumannii ATCC 17978 after 18 to 20 hrs by spectrophotometry based microdilution method
Escherichia coli [6] = test: Antibacterial activity against Escherichia coli ATCC 8739 after 18 to 20 hrs by spectrophotometry based microdilution method; summary of the method: as §2
Staphylococcus aureus [7] = test: Antibacterial activity against methicillin-sensitive Staphylococcus aureus ATCC 25923 assessed as inhibition of bacterial growth at 187.5 uM after 18 to 20 hrs by spectrophotometry based microdilution method relative to untreated control; conditions: read-out: GI; summary of the method: as §3
Klebsiella pneumoniae [8] = test: Antibacterial activity against ESBL positive Klebsiella pneumoniae ATCC 700603 assessed as inhibition of bacterial growth at 375 uM after 18 to 20 hrs by spectrophotometry based microdilution method relative to untreated control; conditions: read-out: GI; summary of the method: as §3
Escherichia coli [9] = test: Antibacterial activity against Escherichia coli ATCC 8739 at 375 uM after 18 to 20 hrs by spectrophotometry based microdilution method relative to untreated control; conditions: ATCC 8739, ATCC 8739, read-out: GI; summary of the method: as §3
Pseudomonas aeruginosa [10] = test: Antibacterial activity against Pseudomonas aeruginosa ATCC 27853 after 18 to 20 hrs by spectrophotometry based microdilution method; summary of the method: as §2
Escherichia coli [11] = test: Antibacterial activity against Escherichia coli ATCC 8739 assessed as inhibition of bacterial growth at 1500 uM after 18 to 20 hrs by spectrophotometry based microdilution method relative to untreated control; conditions: ATCC 8739, ATCC 8739, read-out: GI; summary of the method: as §3

Row | SMILES | MIC50 (Staphylococcus aureus [1]) | MIC50 (Staphylococcus aureus [2]) | MIC50 (Klebsiella pneumoniae [3]) | inhibition of growth at 1500 µM (Pseudomonas aeruginosa [4]) | MIC50 (Acinetobacter baumannii) | MIC50 (Escherichia coli [6]) | MIC50 (Pseudomonas aeruginosa [10]) | also measured
1 | COc1c(C)c2c(c(O)c1C/C=C(\C)CCC(=O)N[C@@H](CC(=O)O)C(=O)O)C(=O)OC2 | inactive | inactive | inactive | 10 to 50% | – | – | – | inhibition of growth at 750 µM (Escherichia coli [5]): 10 to 50%
2 | COc1c(C)c2c(c(O)c1C/C=C(\C)CCC(=O)O)C(=O)OC2 [MYCOPHENOLIC ACID] | 750 µg/mL (≈ 2340 µM) | – | 128 µg/mL (≈ 400 µM) | 10 to 50% | 128 µg/mL (≈ 400 µM) | – | – | MIC90 (Escherichia coli [6]): 750 µg/mL (≈ 2340 µM); inhibition of growth at 187.5 µM (Staphylococcus aureus [7]): 10 to 50%
3 | COc1c(C)c2c(c(O)c1C/C=C(\C)CCC(=O)N[C@H](C(=O)O)[C@@H](C)O)C(=O)OC2 | inactive | inactive | – | 10 to 50% | – | – | – | inhibition of growth at 375 µM (Klebsiella pneumoniae [8]): 10 to 50%; inhibition of growth at 750 µM (Escherichia coli [5]): 10 to 50%
4 | CC[C@H](C)[C@H](NC(=O)CC/C(C)=C/Cc1c(O)c2c(c(C)c1OC)COC2=O)C(=O)O | – | inactive | – | – | inactive | – | – | inhibition of growth at 375 µM (Escherichia coli [9]): 10 to 50%
5 | COC(=O)C(NC(=O)C(CCCCNC(=O)CN)NC(=O)C1CCCN1C(=O)C(CCCNC(=N)N[N+](=O)[O-])NC(=O)CC/C(C)=C/Cc1c(O)c2c(c(C)c1OC)COC2=O)C(C)O (stereo unspecified) (Mycophenolyl-[Arg(NO2)]PK(Gly)T-OMe; configuration not given here) | 64 µg/mL (≈ 69.6 µM) | 64 µg/mL (≈ 69.6 µM) | 16 µg/mL (≈ 17.4 µM) | – | 128 µg/mL (≈ 139 µM) | 256 µg/mL (≈ 279 µM) | inactive | –
6 | COC(=O)C(NC(=O)C(CCCCNC(=O)CCN)NC(=O)C1CCCN1C(=O)C(CCCNC(=N)N[N+](=O)[O-])NC(=O)CC/C(C)=C/Cc1c(O)c2c(c(C)c1OC)COC2=O)C(C)O (stereo unspecified) (Mycophenolyl-[Arg(NO2)]PK(βAla)T-OMe; configuration not given here) | 32 µg/mL (≈ 34.3 µM) | 32 µg/mL (≈ 34.3 µM) | 32 µg/mL (≈ 34.3 µM) | – | 128 µg/mL (≈ 137 µM) | 256 µg/mL (≈ 274 µM) | inactive | –
7 | COC(=O)C(NC(=O)CC/C(C)=C/Cc1c(O)c2c(c(C)c1OC)COC2=O)C(=O)OC | 256 µg/mL (≈ 570 µM) | 256 µg/mL (≈ 570 µM) | 128 µg/mL (≈ 285 µM) | – | 256 µg/mL (≈ 570 µM) | 256 µg/mL (≈ 570 µM) | inactive | –
8 | COC(=O)[C@H](CCCNC(=N)N[N+](=O)[O-])NC(=O)CC/C(C)=C/Cc1c(O)c2c(c(C)c1OC)COC2=O | 64 µg/mL (≈ 120 µM) | 32 µg/mL (≈ 59.8 µM) | 64 µg/mL (≈ 120 µM) | – | 128 µg/mL (≈ 239 µM) | 256 µg/mL (≈ 478 µM) | inactive | –
9 | CC1(C)S[C@@H]2[C@H](NC(=O)[C@H](N)c3ccccc3)C(=O)N2[C@H]1C(=O)O [AMPICILLIN] | – | – | – | – | – | – | – | MIC90 (Staphylococcus aureus [1]): 128 µg/mL (≈ 366 µM); MIC90 (Staphylococcus aureus [2]): 0.125 µg/mL (≈ 0.358 µM); MIC90 (Acinetobacter baumannii): 2 µg/mL (≈ 5.72 µM); MIC90 (Escherichia coli [6]): 8 µg/mL (≈ 22.9 µM); MIC90 (Klebsiella pneumoniae [3]): 128 µg/mL (≈ 366 µM); MIC90 (Pseudomonas aeruginosa [10]): 256 µg/mL (≈ 733 µM)
10 | COc1c(C)c2c(c(O)c1C/C=C(\C)CCC(=O)N[C@@H](CCCNC(=N)N[N+](=O)[O-])C(=O)O)C(=O)OC2 | inactive | inactive | inactive | – | – | – | inactive | inhibition of growth at 750 µM (Escherichia coli [5]): 10 to 50%
11 | COC(=O)[C@@H](NC(=O)CC/C(C)=C/Cc1c(O)c2c(c(C)c1OC)COC2=O)C(C)O (stereo partly specified) | 32 µg/mL (≈ 73.5 µM) | 8 µg/mL (≈ 18.4 µM) | 256 µg/mL (≈ 588 µM) | – | 256 µg/mL (≈ 588 µM) | 256 µg/mL (≈ 588 µM) | inactive | –
12 | COc1c(C)c2c(c(O)c1C/C=C(\C)CCC(=O)N[C@H](CCCNC(=N)N[N+](=O)[O-])C(=O)O)C(=O)OC2 | inactive | inactive | inactive | 10 to 50% | – | – | – | inhibition of growth at 1500 µM (Escherichia coli [11]): 10 to 50%
13 | COC(=O)[C@@H](CCCNC(=N)N[N+](=O)[O-])NC(=O)CC/C(C)=C/Cc1c(O)c2c(c(C)c1OC)COC2=O | inactive | inactive | inactive | – | – | – | – | –
14 | COc1c(C)c2c(c(O)c1C/C=C(\C)CCC(=O)N[C@@H](C(=O)O)[C@@H](C)O)C(=O)OC2 | inactive | inactive | inactive | 10 to 50% | – | – | – | inhibition of growth at 1500 µM (Escherichia coli [11]): 10 to 50%
15 | CCC(C)[C@H](NC(=O)CC/C(C)=C/Cc1c(O)c2c(c(C)c1OC)COC2=O)C(=O)OC (stereo partly specified) | 256 µg/mL (≈ 572 µM) | 16 µg/mL (≈ 35.8 µM) | 256 µg/mL (≈ 572 µM) | – | 256 µg/mL (≈ 572 µM) | 256 µg/mL (≈ 572 µM) | inactive | –
16 | NC[C@H]1O[C@H](O[C@H]2[C@H](O)[C@@H](O[C@H]3O[C@H](CO)[C@@H](O)[C@H](N)[C@H]3O)[C@H](N)C[C@@H]2N)[C@H](O)[C@@H](O)[C@@H]1O [KANAMYCIN] | – | – | inactive | – | inactive | – | 1500 µg/mL (≈ 3100 µM) | MIC90 (Staphylococcus aureus [1]): 125 µg/mL (≈ 258 µM); MIC90 (Staphylococcus aureus [2]): 7.8 µg/mL (≈ 16.1 µM); MIC90 (Escherichia coli [6]): 15.6 µg/mL (≈ 32.2 µM)
17 | COC(=O)[C@H](NC(=O)CC/C(C)=C/Cc1c(O)c2c(c(C)c1OC)COC2=O)C(C)O (stereo partly specified) | inactive | inactive | inactive | 10 to 50% | – | – | – | inhibition of growth at 1500 µM (Escherichia coli [11]): 10 to 50%
18 | COC(=O)C[C@H](NC(=O)CC/C(C)=C/Cc1c(O)c2c(c(C)c1OC)COC2=O)C(=O)OC | 32 µg/mL (≈ 69 µM) | 32 µg/mL (≈ 69 µM) | 256 µg/mL (≈ 552 µM) | – | 256 µg/mL (≈ 552 µM) | 256 µg/mL (≈ 552 µM) | inactive | –
